Data as given in ChEMBL document CHEMBL2424526, “Thrombin inhibitory activity of some polyphenolic compounds” (Med Chem Res, 2013).
Calls of active or inactive are those of the source. The rule behind the calls is not given here.

Legend:
[1] = molecular target: T1, Prothrombin (Homo sapiens, UniProt P00734); test: Inhibition of human thrombin amidolytic activity using D-Phe-Pip-Arg-pNA as substrate at 0.1 to 1000 uM preincubated for 10 mins followed by substrate addition measured every 12 secs for 10 mins by spectrophotometric analysis
In short: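 Human plasma thrombin (17.6 nM in 50 mM TBS pH 7.4) preincubated 10 min at 37 °C with compound (from 10 mM stocks in 50% DMSO; final DMSO 5%, final thrombin 15.8 nM), then added to 3 mM D-Phe-Pip-Arg-pNA stock.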

[2] = molecular target: T1, Prothrombin; conditions: 50 to 1000 uM
[3] = molecular target: T1, Prothrombin; test: Inhibition of human thrombin assessed as inhibition of fibrinogen polymerization preincubated for 10 mins followed by fibrionogen addition measured for 20 mins
In short: (§1)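 Thrombin preincubated with compound 10 min at 37 °C, then added (final 10.4 nM) to human fibrinogen (3 mg/ml) in 50 mM TBS with 5 mM CaCl2, pH 7.4. Turbidity at 595 nm read every 12 s for 20 min at 37 °C. Vmax expressed as % of solvent control; 12 independent experiments in duplicate.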

[4] = molecular target: T1, Prothrombin; conditions: 75 to 750 uM
[5] = molecular target: T1, Prothrombin; test: Inhibition of human thrombin amidolytic activity using D-Phe-Pip-Arg-pNA as substrate preincubated for 10 mins followed by substrate addition measured every 12 secs for 10 mins by spectrophotometric analysis
[6] = molecular target: T1, Prothrombin; test: Inhibition of human thrombin assessed as equilibrium association constant at 50 to 1000 uM by BIAcore analysis
[7] = molecular target: T1, Prothrombin; test: Inhibition of human thrombin assessed as inhibition of fibrinogen gamma-gamma chain formation at 250 uM after 5 mins by SDS-PAGE analysis
In short: (§2)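 Thrombin preincubated 10 min at 37 °C with compound, then mixed with human fibrinogen (3 mg/ml, containing factor XIII) in 50 mM TBS with 5 mM CaCl2; final thrombin 10.4 nM, 37 °C. Stopped at 5, 15, 30 min with urea/SDS/β-mercaptoethanol buffer. Run on 7.5% SDS-PAGE, Coomassie stained, scored for γ–γ dimer and α-polymer bands.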

[8] = molecular target: Urokinase-type plasminogen activator (Homo sapiens, UniProt P00749); test: Inhibition of urokinase amidolytic activity (unknown origin)
[9] = molecular target: T1, Prothrombin; test: Competitive inhibition of human thrombin using D-Phe-Pip-Arg-pNA as substrate preincubated for 10 mins followed by substrate addition measured every 12 secs for 10 mins by Lineweaver-Burk plot analysis
[10] = molecular target: T1, Prothrombin; test: Inhibition of human thrombin assessed as inhibition of fibrinogen gamma-gamma chain formation at 250 uM after 15 mins by SDS-PAGE analysis; in short: as §2
[11] = molecular target: T1, Prothrombin; test: Inhibition of human thrombin assessed as decrease in platelet aggregation at 25 to 250 uM preincubated for 10 mins measured for 10 mins by dual channel chrono-log aggregometric analysis
In short: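 Human plasma thrombin (17.6 nM in 50 mM TBS, pH 7.4) preincubated 10 min at 37 °C with compound from 50% DMSO stock (9:1 v/v). Added to gel-filtered human platelets in modified Tyrode's buffer (1.5 × 10^5/μl), pre-warmed 5 min at 37 °C with stirring; final thrombin 2.4 nM, DMSO 0.77%. Turbidimetric aggregation followed for 10 min. Given as % of solvent control; eight independent experiments in duplicate.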

[12] = molecular target: T1, Prothrombin; test: Inhibition of human thrombin assessed as inhibition of fibrinogen alpha-polymer formation at 250 uM after 5 mins by SDS-PAGE analysis; in short: as §2
[13] = molecular target: T1, Prothrombin; test: Inhibition of thrombin (unknown origin) assessed as hydrolysis of N-benzoyl-phenylalanylvalyl-arginine-paranitroanilide
[14] = molecular target: T1, Prothrombin; test: Inhibition of human thrombin assessed as inhibition of fibrinogen alpha-polymer formation at 250 uM after 15 mins by SDS-PAGE analysis; in short: as §2
[15] = molecular target: T1, Prothrombin; test: Inhibition of human thrombin assessed as inhibition of fibrinogen polymerization at 1000 uM preincubated for 10 mins followed by fibrionogen addition measured for 20 mins
In short: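 Thrombin preincubated 10 min at 37 °C with compound, then added to human fibrinogen (3 mg/ml) in 50 mM TBS, 5 mM CaCl2, pH 7.4; final thrombin 10.4 nM. Turbidity at 595 nm read every 12 s for 20 min at 37 °C. Vmax expressed as % of solvent control; mean ± SD of 12 independent experiments in duplicate.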

[16] = molecular target: T1, Prothrombin; test: Inhibition of human thrombin assessed as response unit at 1000 uM by BIAcore analysis
In short: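 Thrombin amine-coupled on a CM5 chip (NHS/EDC, acetate pH 6.0), 25 °C, PBS pH 7.4 running buffer. Polyphenol (100 μl) injected for 600 s at 10 μl/min, followed by 200 s PBS dissociation. Bound level read in RU. Channel regenerated with 0.1 M NaOH and 0.1 M HCl.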

[17] = molecular target: Trypsin (Homo sapiens, UniProt P07477+P07478+P35030); test: Inhibition of trypsin amidolytic activity (unknown origin); assay type: protein assay
[18] = molecular target: T1, Prothrombin; test: Inhibition of human thrombin assessed as inhibition of fibrinogen alpha polymer formation at IC50 after 15 mins by SDS-PAGE analysis
In short: (§3)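 Fibrinogen isolated from human plasma, containing factor XIII (3 mg/ml in 50 mM TBS, 5 mM CaCl2), mixed with thrombin (final 10.4 nM) that was preincubated with compound. Incubated at 37 °C and stopped at 5, 15 or 30 min with urea/SDS/β-mercaptoethanol buffer. Run on 7.5 % SDS-PAGE with Coomassie stain. Aα, γ, γ–γ dimer and α-polymer bands scored.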

[19] = molecular target: T1, Prothrombin; test: Inhibition of human thrombin assessed as inhibition of fibrinogen gamma-gamma chain formation at IC50 after 15 mins by SDS-PAGE analysis; in short: as §3
[20] = molecular target: T1, Prothrombin; test: Inhibition of human thrombin assessed as inhibition of band decaying corresponding to fibrinogen gamma chains at 15 uM after 5 mins by SDS-PAGE analysis; in short: as §3
[21] = molecular target: T1, Prothrombin; test: Inhibition of human thrombin assessed as inhibition of fibrinogen gamma-gamma chain formation at 15 uM after 5 mins by SDS-PAGE analysis; in short: as §3
[22] = molecular target: T1, Prothrombin; test: Inhibition of human thrombin assessed as inhibition of fibrinogen gamma-gamma chain formation at IC50 after 5 mins by SDS-PAGE analysis; in short: as §3
[23] = molecular target: T1, Prothrombin; test: Inhibition of human thrombin assessed as inhibition of band decaying corresponding to fibrinogen gamma chains at IC50 after 30 mins by SDS-PAGE analysis; in short: as §3
[24] = molecular target: T1, Prothrombin; test: Inhibition of human thrombin assessed as inhibition of fibrinogen alpha-polymer formation at IC50 after 5 mins by SDS-PAGE analysis; in short: as §3
[25] = molecular target: T1, Prothrombin; test: Inhibition of human thrombin assessed as inhibition of band decaying corresponding to fibrinogen Aalpha chains at 15 uM after 5 mins by SDS-PAGE analysis; in short: as §3
[26] = molecular target: T1, Prothrombin; test: Inhibition of human thrombin assessed as inhibition of band decaying corresponding to fibrinogen Aalpha chains at IC50 after 30 mins by SDS-PAGE analysis; in short: as §3
[27] = molecular target: T1, Prothrombin; test: Inhibition of human thrombin assessed as inhibition of fibrinogen polymerization at 50 uM preincubated for 10 mins followed by fibrionogen addition measured for 20 mins; in short: as §1
[28] = molecular target: T1, Prothrombin; test: Inhibition of human thrombin assessed as decrease in platelet aggregation preincubated for 10 mins measured for 10 mins by dual channel chrono-log aggregometric analysis
In short: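 Gel-filtered (BSA–Sepharose 2B) human platelets at 1.5 × 10^5/μl in modified Tyrode's buffer pH 7.4, prewarmed 5 min at 37 °C with stirring. Thrombin (final 2.4 nM) preincubated 10 min at 37 °C with compound, then added. Turbidimetric aggregation recorded 10 min (0.77 % DMSO final). Result given as % of control; eight independent experiments in duplicate.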

[29] = molecular target: T1, Prothrombin; test: Inhibition of human thrombin assessed as inhibition of fibrinogen alpha-polymer formation at 15 uM after 5 mins by SDS-PAGE analysis; in short: as §3
[30] = molecular target: T1, Prothrombin; conditions: 125 to 1000 uM
[31] = molecular target: T1, Prothrombin; conditions: 125 to 1000 uM; remark: listed apart in the source

Structure (SMILES): O=C(O)Cc1ccc(O)cc1
- inhibition [1]: inactive

Structure (SMILES): OC[C@H]1O[C@@H](Oc2cc3c(O[C@@H]4O[C@H](CO)[C@@H](O)[C@H](O)[C@H]4O)cc(O)cc3[o+]c2-c2ccc(O)c(O)c2)[C@H](O)[C@@H](O)[C@@H]1O
- inhibition [2]: inactive
- inhibition [3]: inactive
- inhibition [4]: inactive
- inhibition [5]: Dose-dependent effect
- Ka [6]: 1.15 ×10² /M

Structure (SMILES): O=C(O)/C=C/c1ccc(O)cc1
- inhibition [1]: inactive

Structure (SMILES): COc1cc(C2Oc3cc([C@H]4Oc5cc(O)cc(O)c5C(=O)[C@@H]4O)ccc3OC2CO)ccc1O (stereo not given in full) [SILIBININ]
- inhibition [7]: Active
- IC50 [8]: 21 µM
- inhibition [9]: Active
- inhibition [10]: inactive
- inhibition [3]: Dose-dependent effect
- inhibition [11]: Active
- inhibition [12]: Active
- IC50 [13]: 20.9 µM
- inhibition [14]: inactive
- inhibition [5]: Dose-dependent effect
- inhibition [15]: Active
- RU [16]: 1420
- Ka [6]: 5.39 ×10⁴ /M
- IC50 [17]: 3.7 µM

Structure (SMILES): O=C(/C=C/c1ccc(O)c(O)c1)O[C@@H]1C[C@](O)(C(=O)O)C[C@@H](O)[C@H]1O
- inhibition [1]: inactive

Structure (SMILES): O=c1c(O)c(-c2ccc(O)c(O)c2)oc2cc(O)cc(O)c12 [QUERCETIN]
- inhibition [18]: inactive
- IC50 [8]: 12.1 µM
- inhibition [19]: inactive
- inhibition [9]: Active
- inhibition [20]: Active
- inhibition [21]: Active
- inhibition [3]: Dose-dependent effect
- inhibition [22]: Active
- inhibition [23]: inactive
- IC50 [13]: 30 µM
- inhibition [24]: Active
- inhibition [5]: Dose-dependent effect
- inhibition [25]: Active
- RU [16]: 1880
- Ka [6]: 2.59 ×10⁷ /M
- IC50 [17]: 15.4 µM
- inhibition [26]: inactive
- inhibition [27]: Active
- inhibition [28]: Dose-dependent effect
- inhibition [29]: Active

Structure (SMILES): COc1ccc([C@@H]2CC(=O)c3c(O)cc(O[C@@H]4O[C@H](CO[C@@H]5O[C@@H](C)[C@H](O)[C@@H](O)[C@H]5O)[C@@H](O)[C@H](O)[C@H]4O)cc3O2)cc1O
- inhibition [1]: inactive

Structure (SMILES): Oc1cc(O)c2c(c1)O[C@H](c1ccc(O)c(O)c1)[C@@H](O)C2
- inhibition [30]: inactive
- inhibition [9]: Active
- inhibition [3]: inactive
- inhibition [31]: inactive
- inhibition [5]: Dose-dependent effect
- Ka [6]: 2.03 ×10⁴ /M

Structure (SMILES): C[C@@H]1O[C@@H](OC[C@H]2O[C@@H](Oc3c(-c4ccc(O)c(O)c4)oc4cc(O)cc(O)c4c3=O)[C@H](O)[C@@H](O)[C@@H]2O)[C@H](O)[C@H](O)[C@H]1O
- inhibition [1]: inactive
